According to ChEMBL document CHEMBL1150875, “Petrosaspongiolides M-R: new potent and selective phospholipase A2 inhibitors from the New Caledonian marine sponge Petrosaspongia nigra” (J Nat Prod, 1998):

Assays:
Sus scrofa = species: Sus scrofa; assay: Inhibition of pig pancreatic secretory PLA2 at 10 uM; parameters: scale not given: the % may be the effect or the level left
In short: (§1)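 Percent inhibition of the enzyme's activity with test compound at 10 µM. Reported as mean ± S.E.M., n = 6, with significance marked at p < 0.05 and p < 0.01.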

[1] = molecular target: T1, Phospholipase A2 (Apis mellifera) (UniProt P00630); assay: Inhibition of bee venom secretory PLA2 at 10 uM; parameters: scale not given: the % may be the effect or the level left
T1 sequence (whole entry): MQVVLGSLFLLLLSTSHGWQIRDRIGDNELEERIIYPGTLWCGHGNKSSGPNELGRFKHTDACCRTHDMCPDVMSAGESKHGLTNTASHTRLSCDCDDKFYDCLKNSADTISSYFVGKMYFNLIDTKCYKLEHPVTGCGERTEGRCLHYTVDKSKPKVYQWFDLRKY
In short: (§2)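 Secreted PLA2 from Naja naja venom or bee venom exposed to 10 µM compound. Result reported as percent inhibition, mean ± S.E.M. of n = 6.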

[2] = molecular target: Phospholipase A2 (Homo sapiens) (UniProt P04054); assay: Inhibition of human synovial secretory PLA2 at 10 uM; parameters: scale not given: the % may be the effect or the level left; in short: as §1
Sequence of Phospholipase A2 (Homo sapiens) (P04054 23-148 limits assumed): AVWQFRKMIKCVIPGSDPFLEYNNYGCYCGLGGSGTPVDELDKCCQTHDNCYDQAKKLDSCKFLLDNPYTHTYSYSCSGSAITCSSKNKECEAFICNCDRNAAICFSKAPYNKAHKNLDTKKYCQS

[3] = molecular target: Acidic phospholipase A2 2 (Naja naja) (UniProt P15445); assay: Inhibition of Naja Naja venom secretory PLA2 at 10 uM; parameters: scale not given: the % may be the effect or the level left; in short: as §2
Sequence of Acidic phospholipase A2 2 (Naja naja) (P15445 whole entry): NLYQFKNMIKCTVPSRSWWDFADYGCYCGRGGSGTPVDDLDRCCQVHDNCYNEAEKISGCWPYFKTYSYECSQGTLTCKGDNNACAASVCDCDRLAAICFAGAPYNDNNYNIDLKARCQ

Phospholipase A2 = molecular target: T2, Phospholipase A2 (Apis mellifera, UniProt P00630); assay: Inhibition of bee venom secretory PLA2
T2 sequence (P00630 whole entry): T1 sequence (whole entry)

| Structure (SMILES) | Activity (Sus scrofa) [%] | Activity [1] [%] | Activity [2] [%] | Activity [3] [%] | IC50 (Phospholipase A2) [µM] |
| --- | --- | --- | --- | --- | --- |
| CC(=O)OC[C@@]1(C)CCC[C@]2(C)[C@H]3CC[C@@H]4[C@H](O)O[C@@H](C5=CC(=O)OC5O)C[C@H]4[C@]3(C)CC[C@@H]12 (stereo partly specified) | 0 | 12.5 | 30.1 | 4.2 | – |
| CC(=O)OC1OC(=O)C=C1[C@H]1C[C@@H]2[C@H](CCC3[C@@]4(C)CCCC(C)(C)C4CC[C@]32C)[C@@H](OC(C)=O)O1 (stereo partly specified) | 0 | 10.6 | 32.1 | 6.9 | – |
| CC1=C(CC/C(C)=C/CCC2=CC[C@H](C3=CC(=O)O[C@H]3O)O[C@H]2O)C(C)(C)CCC1 [MANOALIDE] | – | – | – | – | 7.5 |
| CC(=O)OC[C@@]1(C)CCC[C@]2(C)[C@H]3CC[C@@H]4[C@H](OC(C)=O)O[C@@H](C5=CC(=O)OC5O)C[C@H]4[C@]3(C)CC[C@@H]12 (stereo partly specified) | 11.6 | 43.9 | 44 | 6.8 | – |
| CC(=O)O[C@H]1O[C@@H](C2=CC(=O)OC2O)C[C@@H]2[C@@H]1CCC1[C@@]3(C)CCCC(C)(C)C3CC[C@]12C (stereo partly specified) | 0 | 34.8 | 59 | 5.6 | – |
| CC1(C)CCC[C@]2(C)[C@H]3CC[C@H](C(=O)O)[C@@H](/C=C/C4=CC(=O)OC4O)[C@]3(C)CC[C@@H]12 (stereo partly specified) | 0.8 | 18.8 | 7.1 | 1 | – |
| CC(=O)O[C@@H]1O[C@@H](C2=CC(=O)OC2O)C[C@@H]2[C@@H]1CC[C@H]1[C@@]2(C)CC[C@H]2C(C)(C)CCC[C@]12C (stereo partly specified) [PETROSASPONGIOLIDE M] | 12.3 | 71 | 68.6 | 11.5 | 0.6 |
